Drawing on ChEMBL document CHEMBL3112513, “Synthesis, docking and pharmacological evaluation of novel indole based potential atypical antipsychotics” (2014), this text covers Activity and ED50 for seven compounds.

Experiment [1] relates to Mus musculus. The experiment can be described thus: Antipsychotic activity in albino lyka mouse assessed as reversal of apomorphine-induced stereotypy at 2.5 to 7.5 mg/kg, ip administered 10 mins prior to apomorphine challenge measured 10 to 30 mins post challenge. It is filed as functional, organism-based. In a few lines: (§1)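 Mice (same animals as the climbing test) dosed ip with test agent, saline vehicle or clozapine; apomorphine 2.5 mg/kg given 10 min later. Each mouse was placed in an inverted 500 ml beaker for 60 s at 10, 15, 20, 25 and 30 min post-apomorphine. Scored 1 (rearing, sniffing, grooming) or 2 (licking, biting). Three doses per compound, chosen by initial titration.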

In experiment [2] the test system is Mus musculus. The experiment can be described thus: Antipsychotic activity in ip dosed albino lyka mouse assessed as reversal of apomorphine-induced mesh climbing response administered 10 mins prior to apomorphine challenge measured 10 to 30 mins post challenge. The class given is functional. In a few lines: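 Test agent, saline or clozapine given ip; apomorphine 2.5 mg/kg ip 10 min later. Mice were placed in a mesh cage for 60 s at 10, 15, 20, 25 and 30 min post-apomorphine, with a naive baseline recorded first. Climbing scored 1 (one to three paws on mesh) or 2 (all four paws). Mean score per group.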

Experiment [3] relates to Mus musculus. Nature of the experiment: Antipsychotic activity in albino lyka mouse assessed as reversal of apomorphine-induced stereotypy at 2.5 to 5 mg/kg, ip administered 10 mins prior to apomorphine challenge measured 10 to 30 mins post challenge. It is filed as functional, organism-based. In a few lines: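 Mice given test compound, vehicle or clozapine i.p., then apomorphine 2.5 mg/kg i.p. 10 min later. Each mouse placed in an inverted 500 ml beaker for 60 s at 10, 15, 20, 25 and 30 min after apomorphine. Scored 1 (rearing, sniffing, grooming) or 2 (licking, biting), reported as mean score. Same mice as mesh-climbing test. Three dose levels, chosen by initial titration.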

Experiment [4] deals with Mus musculus. The experiment can be described thus: Antipsychotic activity in albino lyka mouse assessed as reversal of apomorphine-induced stereotypy at 2 to 7.5 mg/kg, ip administered 10 mins prior to apomorphine challenge measured 10 to 30 mins post challenge. The class given is functional, organism-based. The method in brief: as §1
Experiment [5] deals with Mus musculus. The experiment can be described thus: Antipsychotic activity in albino lyka mouse assessed as reversal of apomorphine-induced stereotypy at 5 to 10 mg/kg, ip administered 10 mins prior to apomorphine challenge measured 10 to 30 mins post challenge. It is filed as functional, organism-based. In a few lines:
as §1

Activity calls are given as the source filed them. The calls are words filed in the database; no cut-off is given here.

On to `COc1ccc(NCCCOc2ccc(-c3cc4ccccc4[nH]3)cc2)cc1`, for which the outcome with Mus musculus [1] was Active. Moreover, in the experiment on Mus musculus [2], the ED50 came to 1.9 mg/kg.
Turning to `CN1CCN(C2=Nc3cc(Cl)ccc3Nc3ccccc32)CC1` [CLOZAPINE], in the experiment on Mus musculus [3], the result was inactive. In addition, the ED50 with Mus musculus [2] is 3.07 mg/kg.
For the compound `COc1ccccc1NCCCOc1ccc(-c2cc3ccccc3[nH]2)cc1`, the outcome with Mus musculus [1] was Active. For the same compound, the ED50 in the experiment with Mus musculus [2] worked out at 1.7 mg/kg.
For `Clc1ccc(NCCCOc2ccc(-c3cc4ccccc4[nH]3)cc2)cc1`, the result in the experiment with Mus musculus [4] was inactive. For the same compound, in the experiment on Mus musculus [2], the ED50 was found to be 1.8 mg/kg.
Take `Clc1ccccc1NCCCOc1ccc(-c2cc3ccccc3[nH]2)cc1`: in the experiment with Mus musculus [4], the outcome was inactive. Moreover, in the experiment on Mus musculus [2], the ED50 turned out to be 1.6 mg/kg.
Turning to `Clc1ccc(NCCCOc2ccccc2-c2cc3ccccc3[nH]2)cc1`, the outcome in the experiment with Mus musculus [5] was inactive. Besides, the ED50 in the experiment with Mus musculus [2] was 7.23 mg/kg.
The corresponding values for `Clc1ccccc1NCCCOc1ccccc1-c1cc2ccccc2[nH]1` are “inactive” and 6.23 mg/kg.
